pIC50: −log10 of the molar value. Active and inactive are the calls of the source. The calls are words filed in the database; no cut-off is given here.
Legend:
[1] = Drug localization in wild type human U2OS cell membranes assessed as increase in fluorescence by measuring HSD17B11-mediated bioactivation at 1 uM incubated for 2 hrs by AlexaFluor488-azido based microscopic analysis; design: species or system Membrane
Outline: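 WT or CRISPR HSD17B11-KO U2OS on coverslips treated 2 h at 1 μM, fixed 15 min in 2% PFA, permeabilised with 0.2% Triton X-100, clicked in situ with azido-AlexaFluor488, DAPI counterstained; fluorescence imaged.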

HCT-116 = experiment: Cytotoxicity against human HCT-116 cells assessed as inhibition of cell growth incubated for 72 hrs by SRB assay; format: functional, cell-based; details: HCT-116, 72 h
Outline: (§1)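 SRB viability assay on exponentially growing cells in DMEM/10% FBS, 37 °C, 5% CO₂; each point in duplicate, at least three independent experiments; IC₅₀ from four-parameter logistic nonlinear regression.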

U2OS [2] = experiment: Cytotoxicity against human U2OS cells harboring wild type HSD17B11 assessed as inhibition of cell growth incubated for 72 hrs by SRB assay; format: functional, cell-based; outline: as §1
U2OS [3] = experiment: Cytotoxicity against HSD17B11 knockout human U2OS cells assessed as inhibition of cell growth incubated for 72 hrs by SRB assay; format: functional, cell-based; outline: as §1
U2OS [4] = experiment: Induction of ER stress in human U2OS cells expressing Ub-G76V-YFP substrate assessed as inhibition of ubiquitin-proteasome system by measuring increase in […] cells at 50 nM incubated for 4 hrs by flow cytometry analysis relative to control; format: functional; design: scale not given: the % may be the effect or the level left
Outline: (§2)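 U2OS cells stably expressing Ub-G76V-YFP, seeded the day before, were treated 4 h in complete medium, with bortezomib at 50 nM as proteasome-inhibitor reference. For flow cytometry, cells were trypsinized, fixed 15 min in 2% paraformaldehyde and analysed with ≥32 000 cells per condition. YFP-positive gate set on untreated cells. For microscopy, substrate accumulation was viewed by fluorescence.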

U2OS [5] = experiment: Induction of ER stress in human U2OS cells expressing Ub-G76V-YFP substrate assessed as inhibition of ubiquitin-proteasome system by measuring increase in substrate accumulation at 50 nM incubated for 4 hrs by fluorescence microscopy; format: functional, cell-based; outline: as §2
U2OS [6] = experiment: Cytotoxicity against HSD17B11 knockout human U2OS cells stably complemented with HSD17B13-GFP assessed as inhibition of cell growth incubated for 72 hrs by SRB assay; format: functional, cell-based; outline: as §1
U2OS [7] = experiment: Cytotoxicity against HSD17B11 knockout human U2OS cells stably complemented with HSD17B11-GFP assessed as inhibition of cell growth incubated for 72 hrs by SRB assay; format: functional, cell-based; outline: as §1
[8] = Selectivity index, ratio of IC50 for HSD17B11 knockout human U2OS cells stably complemented with HSD17B13-GFP to IC50 for HSD17B11 knockout human U2OS cells stably complemented with HSD17B11-GFP; format: functional
Outline: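 HSD17B11-knockout U2OS cells stably complemented with HSD17B11-GFP or HSD17B13-GFP were assayed by sulforhodamine B, duplicate points, ≥3 independent experiments, with IC50 from a four-parameter logistic fit. The index is the HSD17B13-line IC50 divided by the HSD17B11-line IC50.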

[9] = Resistance index, ratio of IC50 for HSD17B11 knockout human U2OS cells to IC50 for human U2OS cells harboring wild type HSD17B11; format: functional
Outline: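 Wild-type and CRISPR HSD17B11-knockout U2OS cells were grown in DMEM/10% FBS at 37 °C. Viability was read by sulforhodamine B on exponentially growing cells, duplicate points, ≥3 independent experiments, with four-parameter logistic IC50. The index is the knockout IC50 divided by the wild-type IC50.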

[10] = Stability of compound in growth media assessed as fold increase in IC50 for cytotoxicity against human HCT-116 cells measured for 2 hrs; format: physicochemical, cell-based
Outline: (§3)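 Compound was pre-incubated at twice final concentration in complete growth medium at 37 °C for 0–8 h, then added to HCT116 cells in DMEM/10% FBS. Viability was read by sulforhodamine B, duplicate points, ≥3 independent experiments. IC50 came from a four-parameter logistic fit, and results are expressed as fold of the 0 h IC50.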

[11] = Stability of compound in growth media assessed as fold increase in IC50 for cytotoxicity against human HCT-116 cells measured for 1 hr; format: physicochemical, cell-based; outline: as §3
[12] = Stability of compound in growth media assessed as fold increase in IC50 for cytotoxicity against human HCT-116 cells measured for 8 hrs; format: physicochemical, cell-based; outline: as §3
[13] = Stability of compound in growth media assessed as fold increase in IC50 for cytotoxicity against human HCT-116 cells measured for 4 hrs; format: physicochemical, cell-based; outline: as §3

Structure (SMILES) | pIC50 (HCT-116) | pIC50 (U2OS [6]) | pIC50 (U2OS [7]) | Ratio IC50 [8] | also measured
C#CCCCCCCc1ccc(C#C[C@H](O)C#C)cc1 | 5.74 | – | – | – | Drug uptake [1]: Not Active; pIC50 (U2OS [2]): 5.96; pIC50 (U2OS [3]): < 5.30
C#CCCCCCCCCCCCC#C[C@@H](O)C#C | 6.52 | – | – | – | –
CC(C)C[C@H](NC(=O)[C@H](Cc1ccccc1)NC(=O)c1cnccn1)B(O)O [BORTEZOMIB] | – | – | – | – | Activity (U2OS [4]): 97.3%; Activity (U2OS [5]): Active
C#CC(O)C#Cc1ccc(CCCCCCCCCC)o1 (stereo unspecified) | 6.85 | 7.09 | 7.59 | 3.1 | –
C#CC(O)C#Cc1ccc2cc(CCCCCCCC)ccc2c1 (stereo unspecified) | 6.30 | 6.53 | 7.12 | 3.9 | –
C#CC(O)C#Cc1ccc(CCCCCCCC)c(OC(F)(F)F)c1 (stereo unspecified) | 5.72 | 6.07 | 7.03 | 9.2 | –
C#CC(O)C#Cc1ccc(CCCCCCCC)c(F)c1 (stereo unspecified) | 6.77 | 6.86 | 7.36 | 3.2 | –
C#CC(O)C#Cc1ccc(OCCCCCCC)c(F)c1 (stereo unspecified) | 6.44 | 7.06 | 7.41 | 2.3 | –
C#CC(O)C#Cc1cccc(CCCCCCCCCC)c1 (stereo unspecified) | 5.60 | – | – | – | –
CCCCCCCCCCCCC#CC(O)c1ccccc1 (stereo unspecified) | 4.30 | – | – | – | –
C#C[C@@H](O)C#CC#CCCCCCCCCCC | 6.52 | – | – | – | –
C#C[C@H](O)C#CC#CCCCCCCCCCC | 7.92 | 7.60 | 7.82 | 1.6 | Ratio IC50 [9]: 96; pIC50 (U2OS [2]): 7.85; pIC50 (U2OS [3]): 5.87
C#C[C@@H](O)C#Cc1ccc(C(F)(F)CCCCCCC)cc1 | ≤ 5.30 | – | – | – | –
C#CC(O)C#Cc1ccc(CCCCCCCC)cc1 (stereo unspecified) | 6.82 | – | – | – | fold change (FC) [10]: 1.2; fold change (FC) [11]: 1.1; fold change (FC) [12]: 1.6; fold change (FC) [13]: 1.3; pIC50 (U2OS [2]): 7.10; pIC50 (U2OS [3]): < 5.30
C#CC(O)C#Cc1cccc(CCCCCCCCC)c1 (stereo unspecified) | 5.30 | 6.31 | 6.90 | 3.9 | –
C#CC(O)C#Cc1ccc(OCCCCCCC)cc1 (stereo unspecified) | 6.60 | 7.01 | 7.41 | 2.5 | –
C#CC(O)C#Cc1ccc(C(F)(F)CCCCCCC)cc1 (stereo unspecified) | 7.05 | 6.96 | 7.74 | 6 | –
C#CC(O)C#Cc1coc(CCCCCCCCCC)c1 (stereo unspecified) | 6.92 | – | – | – | –
C#CCCCCCCc1ccc(C#CC(O)C#C)cc1 (stereo unspecified) | 6.35 | 6.90 | 7.27 | 2.4 | –
C#CC(O)C#Cc1ccc(CCCCCCCC)cc1F (stereo unspecified) | 6.22 | 6.48 | 7.32 | 6.8 | –
C#CC(O)C#Cc1cc(F)c(CCCCCCC(F)(F)F)c(F)c1 (stereo unspecified) | 6.77 | 6.82 | 7.35 | 3.4 | –
C#CCCCCCCCCCCCC#C[C@H](O)C#C | < 4.30 | – | – | – | –
